Autophagy HCS: autophagy modulators in MEF cells, primary screen, imaging, high-content, MEF GFP-LC3; MEF GFP-LC3 puncta imaging; test concentration mostly 10 µM; calls only at 10 µM (by protocol); 190,000 tested, 0.98% active; AID 463193, 2010;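 active = percentage of spot-positive cells more than 3 SD above its plate mean, without a fluorescence outlier flag or 80% toxicity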
Lmaj promast: Leishmania major promastigote growth inhibition, primary screen; Leishmania major promastigotes, resazurin fluorescence viability; inhibition, % at 10 µM; 200,000 tested, 9% active; in the data active = inhibition above about 50%;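 note: promastigotes grown with compound for 44 hours at 28 °C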
HCT116 bCat-KO: primary screen for growth suppressors in beta-catenin knockout HCT116 cells (colon tumor, human); viability, % at 10 µM; 140,000 tested, 1.5% active; HCT116 beta-catenin knockout viability, CellTiter-Glo, 60 h; active compounds read low; AID 818, 2007;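 active = viability at or under a set limit, the compound median less 4 SD, cut at about 6% in these data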
Dynein transport: inhibitors of GR-EGFP nuclear translocation, primary screen, dynein cargo transport inhibitor project, imaging, high-content, 3617.4 mouse cells. AID 1381, 2008. test concentration mostly 20 µM; stimulated with dexamethasone, 1 µM; active compounds read low. 220,000 tested, 0.47% active. z-score, hits read low;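 active = plate z-score of nuclear minus cytoplasmic receptor signal below a set negative limit, without overly bright fluorescence or cell loss, cut at about -3.5 in these data, passing the limit was not always enough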;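 note: z-score of nuclear minus cytoplasmic ring GR-EGFP intensity difference per well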
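Also added: dexamethasone, 1.0 µM final. Medium: tet-free, stripped-serum medium. Detection: fixed, Hoechst-stained cells imaged at 10x for EGFP. Read-out: nuclear-to-cytoplasmic GR-EGFP distribution per well. Times: induction 48 h, compound 1 h, agonist 30 min.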
PTEN del growth: growth suppression of PTEN-null HCT116, primary screen, cell-based, CellTiter-Glo | HCT116 PTEN-null viability, 60 h; active compounds read low | viability, % at 10 µM | 140,000 tested, 1.2% active | AID 827, 2007;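 active = viability at or below a set limit, 4 SD under the median of all tested compounds, cut at about 3.7% in these data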;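 note: PTEN knockout HCT116 line with beta catenin targeted HCT116 as companion control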
A number is an active result. A selection: hits, their analogues and other compounds. The true share with any hit is near 9.2%.

How did CC(=O)NC(Cc1c[nH]c2ccccc12)C(=O)OCC(=O)Nc1ccc2c(c1)OCO2 (stereo not drawn) do in these assays?
Autophagy HCS: inactive; Lmaj promast: inactive; HCT116 bCat-KO: inactive; Dynein transport: inactive; PTEN del growth: inactive

What do the screens show for `Cc1onc(-c2c(Cl)cccc2Cl)c1C(=O)N1CCc2ccccc2C1`?
Autophagy HCS: inactive; Lmaj promast: 95.4; HCT116 bCat-KO: inactive; Dynein transport: inactive; PTEN del growth: inactive

How did N#CC1=C(N)NC(SCC(=O)Nc2ccccc2)=C(C#N)C12CCCC2 do in these assays?
Autophagy HCS: inactive; Lmaj promast: inactive; HCT116 bCat-KO: inactive; Dynein transport: inactive; PTEN del growth: inactive

Results for CN(C(=O)COC(=O)COc1ccccc1F)C1CCS(=O)(=O)C1 (stereo not drawn) ?
Autophagy HCS: inactive; Lmaj promast: inactive; HCT116 bCat-KO: inactive; Dynein transport: inactive; PTEN del growth: inactive

Results for CCOc1ccc(/C=N/NC(=O)c2[nH]ncc2Br)c(O)c1 ?
Autophagy HCS: inactive; Lmaj promast: 98.6; Dynein transport: inactive

How did CCCCNC(=S)N1CCn2cccc2C1c1ccccc1 (stereo not drawn) do in these assays?
Autophagy HCS: inactive; Lmaj promast: inactive; Dynein transport: inactive

Results for COc1ccccc1CNc1ccc([N+](=O)[O-])cc1C ?
Autophagy HCS: inactive; Lmaj promast: inactive; Dynein transport: inactive

What do the screens show for `Cn1c(/C(C#N)=C/c2cccc(O)c2)nc2ccccc21`?
Autophagy HCS: inactive; Lmaj promast: 89; Dynein transport: inactive

Results for O=C(Nc1cccc(S(=O)(=O)N2CCCCC2)c1)c1cnccn1 ?
Autophagy HCS: inactive; Lmaj promast: 87; Dynein transport: inactive

What do the screens show for `Cc1nn(-c2ccccc2)c(N2CCCC2)c1/C=N/NC(=S)Nc1ccccc1C(F)(F)F`?
Autophagy HCS: inactive; Lmaj promast: 99.1; HCT116 bCat-KO: inactive; Dynein transport: inactive; PTEN del growth: inactive

Results for O=[N+]([O-])c1ccc(OC/C=C2\Oc3ccc([N+](=O)[O-])cc3C2N2CCOCC2)cc1 (stereo not drawn) ?
Autophagy HCS: inactive; Lmaj promast: inactive; HCT116 bCat-KO: inactive; Dynein transport: inactive; PTEN del growth: inactive

Results for O=C(NCCCn1ccnc1)/C(=C\c1cccs1)NC(=O)c1ccco1 ?
Autophagy HCS: inactive; Lmaj promast: 55.9; HCT116 bCat-KO: inactive; Dynein transport: inactive; PTEN del growth: inactive

Results for Cc1onc(-c2ccccc2Cl)c1C(=O)OCC(=O)Nc1cccc(S(=O)(=O)N2CCOCC2)c1 ?
Autophagy HCS: inactive; Lmaj promast: 64; Dynein transport: inactive

How did CC1CCCN(C(=O)C2(NC(=O)Nc3cccc(F)c3)CCCCC2)C1 (stereo not drawn) do in these assays?
Autophagy HCS: inactive; Lmaj promast: inactive; Dynein transport: inactive

What do the screens show for `O=C(Nc1ncccc1Cl)c1cccc(F)c1`?
Autophagy HCS: inactive; Lmaj promast: inactive; HCT116 bCat-KO: inactive; Dynein transport: inactive; PTEN del growth: inactive

What do the screens show for `Cc1cc(C)cc(-n2ccnc2SCC(=O)O)c1`?
Autophagy HCS: inactive; Lmaj promast: inactive; Dynein transport: inactive

Results for COc1ccc2c(c1)CCc1sc(NC(=O)c3ccco3)nc1-2 ?
Autophagy HCS: inactive; Lmaj promast: inactive; HCT116 bCat-KO: inactive; Dynein transport: inactive; PTEN del growth: inactive

How did COC(=O)c1ccc(C(C(=O)NC2CCCCC2)N(Cc2ccc(F)cc2)C(=O)Cc2cccs2)cc1 (stereo not drawn) do in these assays?
Autophagy HCS: inactive; Lmaj promast: 55.8; HCT116 bCat-KO: inactive; Dynein transport: inactive; PTEN del growth: inactive

Results for Cc1ccc(CN2CCN(/N=C/c3ccc(C(F)(F)F)cc3)CC2)cc1 ?
Autophagy HCS: inactive; Lmaj promast: inactive; HCT116 bCat-KO: inactive; Dynein transport: inactive; PTEN del growth: inactive

Results for CCOC(=O)Cn1c(=O)c(C#N)cn(C(C)C)c1=O ?
Dynein transport: inactive

How did N#CCc1nn(-c2ccccc2)c2ncnc(N)c12 do in these assays?
Dynein transport: inactive

Results for C=CCn1c(SCc2csc(-c3ccc(Cl)cc3)n2)nnc1-c1ccccc1OC ?
Autophagy HCS: inactive; Lmaj promast: 70; HCT116 bCat-KO: inactive; Dynein transport: inactive; PTEN del growth: inactive

What do the screens show for `COc1cc2c3nnc(-c4ccc(F)cc4)c-3cn(Cc3cccc(F)c3)c2cc1OC`?
Autophagy HCS: active; Lmaj promast: inactive; Dynein transport: inactive
